Experimental findings from ChEMBL document CHEMBL1926661, “The arginine mimicking β-amino acid β³hPhe(3-H₂N-CH₂) as S1 ligand in cyclotheonamide-based β-tryptase inhibitors” (Bioorg Med Chem, 2011) are described below.

A short description of series [1]: Inhibition of trypsin.
Series [2] is filed under the species Homo sapiens. In words: Selectivity ratio of Ki for Trypsin to Ki for human beta-tryptase.
Series [3] can be described thus: Inhibition of human beta-tryptase.
Series [4] in a line: Inhibition of human mast cell tryptase-beta using chromogenic substrate.
The target of series [5] is Prothrombin (Homo sapiens, UniProt P00734). In words: Inhibition of thrombin.
For series [6], the target named is Coagulation factor X (Homo sapiens, UniProt P00742). Description: Inhibition of factor 10a.
Sequence of Coagulation factor X (P00742 41-179 limits assumed): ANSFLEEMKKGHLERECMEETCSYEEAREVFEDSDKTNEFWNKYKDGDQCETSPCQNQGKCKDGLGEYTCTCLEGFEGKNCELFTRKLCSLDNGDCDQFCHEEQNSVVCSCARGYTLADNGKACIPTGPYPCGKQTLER
Sequence of Coagulation factor X (P00742 235-488 limits assumed): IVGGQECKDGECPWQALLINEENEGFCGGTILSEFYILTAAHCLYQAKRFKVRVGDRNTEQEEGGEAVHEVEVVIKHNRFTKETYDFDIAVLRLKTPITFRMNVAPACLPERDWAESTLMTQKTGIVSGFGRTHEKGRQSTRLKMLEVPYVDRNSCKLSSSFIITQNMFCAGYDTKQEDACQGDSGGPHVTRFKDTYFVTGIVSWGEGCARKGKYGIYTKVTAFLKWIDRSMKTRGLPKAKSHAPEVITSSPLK
Series [7] concerns the target Kallikrein-1 (Homo sapiens, UniProt P06870). In words: Inhibition of tissue kallikrein.
For series [8], the target named is Plasma kallikrein (Homo sapiens, UniProt P03952). In words: Inhibition of plasma kallikrein.
Sequence of Plasma kallikrein (P03952 20-390 limits assumed): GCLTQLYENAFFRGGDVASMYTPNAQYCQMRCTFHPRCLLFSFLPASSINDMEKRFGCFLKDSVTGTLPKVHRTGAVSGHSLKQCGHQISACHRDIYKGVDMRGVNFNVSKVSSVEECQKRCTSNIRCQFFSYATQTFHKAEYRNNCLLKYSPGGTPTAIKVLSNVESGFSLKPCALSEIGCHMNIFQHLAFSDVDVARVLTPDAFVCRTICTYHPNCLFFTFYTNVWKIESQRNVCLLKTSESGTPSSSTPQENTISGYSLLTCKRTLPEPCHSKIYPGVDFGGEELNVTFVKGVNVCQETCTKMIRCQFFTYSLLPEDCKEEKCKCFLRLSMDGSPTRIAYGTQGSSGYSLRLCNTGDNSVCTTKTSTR
Sequence of Plasma kallikrein (P03952 391-638 limits assumed): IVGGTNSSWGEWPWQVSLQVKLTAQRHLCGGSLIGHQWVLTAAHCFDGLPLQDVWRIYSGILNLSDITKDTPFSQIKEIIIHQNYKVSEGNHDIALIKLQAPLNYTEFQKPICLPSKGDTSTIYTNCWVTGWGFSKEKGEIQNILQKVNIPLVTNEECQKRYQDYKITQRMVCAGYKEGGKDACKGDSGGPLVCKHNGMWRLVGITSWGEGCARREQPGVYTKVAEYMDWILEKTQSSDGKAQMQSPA
Series [9] in a line: Metabolic stability in human serum assessed as compound remaining at 200 uM after 48 hrs by RP-HPLC analysis. The series is classed as ADME, cell-free. Conditions: read-out: Stability. The essentials: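 Compound at 200 μM incubated in undiluted human plasma or human serum at 37 °C for up to 48 h. At time points, samples were acidified with an equal volume of 0.1% TFA and centrifuged at 8000 × g for 10 min. Supernatants were analysed by C18 RP-HPLC using a linear H₂O/MeCN (0.1% TFA) gradient over 200 min to quantify remaining intact inhibitor.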

The nature of series [10]: Inhibition of beta-tryptase.

Sequence of Kallikrein-1 (P06870 whole entry): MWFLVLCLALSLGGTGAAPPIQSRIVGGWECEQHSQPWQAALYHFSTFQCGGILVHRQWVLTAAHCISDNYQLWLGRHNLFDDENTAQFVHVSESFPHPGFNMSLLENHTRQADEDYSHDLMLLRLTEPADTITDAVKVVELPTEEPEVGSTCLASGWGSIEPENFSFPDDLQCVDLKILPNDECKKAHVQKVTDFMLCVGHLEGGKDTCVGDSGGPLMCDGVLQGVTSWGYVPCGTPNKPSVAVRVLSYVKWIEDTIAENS

Consider `CC[C@H](C)[C@H]1NC(=O)C[C@H](CCCCN)NC(=O)[C@@H]2CCCN2C(=O)[C@@H](NC(C)=O)CNC(=O)/C=C/[C@H](Cc2ccc(O)cc2)NC1=O`, for which the Ki was 230 µM in [1] and 380 µM in series [3]. Also, in series [2], the Ratio Ki worked out at 0.6.

With `CC[C@H](C)[C@H]1NC(=O)C[C@H](CCCNC(=N)N)NC(=O)[C@@H]2CCCN2C(=O)[C@@H](NC(C)=O)CNC(=O)/C=C/[C@H](Cc2ccc(O)cc2)NC1=O`, the figures for the Ki in series [1] and in [3] were 30 µM and 40 µM, respectively. The Ratio Ki in series [2] was 0.8.

Take `CC[C@H](C)[C@H]1NC(=O)C[C@H](Cc2cccc(CN)c2)NC(=O)[C@@H]2CCCN2C(=O)[C@@H](NC(=O)CCCCCN)CNC(=O)/C=C/[C@H](Cc2ccc(O)cc2)NC1=O`: the Ki in series [4] amounted to 0.025 µM; in series [1] it was 50 µM; in series [5], 330 µM; in series [6] it was 360 µM; in series [7], 1300 µM; in series [8], 2000 µM. The Ratio Ki in [2] stood at 2000. In addition, the remaining at 48 h, 200 µM in series [9] came to 81%.

Regarding `COC(=O)C(Cc1cccc(CN)c1)NC(C)=O` (racemic), the Ki in series [1] amounted to 400 µM; in series [10] it was 14 µM.

As for `CC[C@H](C)[C@H]1NC(=O)C[C@H](Cc2cccc(CN)c2)NC(=O)[C@@H]2CCCN2C(=O)[C@@H](NC(C)=O)CNC(=O)/C=C/[C@H](Cc2ccc(O)cc2)NC1=O`, the Ki came out at 0.6 µM in series [4]; 100 µM in [1]; 680 µM in series [5]; 310 µM in series [6]; 1800 µM in [7]; 3300 µM in series [8]. Also, in series [2], the Ratio Ki was 170. Moreover, in [9], the remaining at 48 h, 200 µM stood at 95%.

In the case of `CC[C@H](C)[C@H]1NC(=O)C[C@H](CCCNC(=N)N)NC(=O)[C@@H]2CCCN2C(=O)[C@@H](NC(=O)CCCCCN)CNC(=O)/C=C/[C@H](Cc2ccc(O)cc2)NC1=O`, the Ki in series [1] was 10 µM; in series [3] it was 0.007 µM. Besides, the Ratio Ki in [2] was found to be 1400.
